# ChEMBL document CHEMBL1133631, “Synthesis of potent agonists of the D-myo-inositol 1,4, 5-trisphosphate receptor based on clustered disaccharide polyphosphate analogues of adenophostin A” (J Med Chem, 2000)
# What was measured:
# [1] = system: IP3 receptor (Rattus norvegicus); assay: Concentration response relationship was fitted to logistic equations using kaleidagraph software from which maximal response was measured.
# [2] = Binding affinity was measured by equilibrium competing with [3H]IP3 (Inositol 1,4,5-trisphosphate receptor)
# Method in brief: (§1)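 Membranes from livers of male Wistar rats were Percoll-purified. A 0.1 mg protein sample in 50 mM Tris, 1 mM EGTA, pH 8.3 was incubated 5 min at 4 °C with [³H]IP₃ (45 nCi, 40 Ci/mmol) and competing ligand. The incubation was stopped by centrifugation, and pellets were scintillation-counted. Parameters came from logistic fits. Nonspecific binding was 10–15%. Triplicate, means ± SEM.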
# [3] = Concentration response relationship was used to measure half-maximally effective agonist concentration.; type: functional
# Method in brief: (§2)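 Saponin-permeabilized hepatocytes (10⁶ cells·mL⁻¹, 10 µg·mL⁻¹ saponin) loaded to steady state with ⁴⁵Ca²⁺ (20 µCi·mL⁻¹) for 5 min at 37 °C in cytosol-like medium (free Ca²⁺ 200 nM, 7.5 mM ATP, FCCP, PIPES pH 7.0). Cells diluted 5-fold into ATP-free medium with 1.25 µM thapsigargin; ligand added after 15 s, stores filtered 60 s later. Logistic fits gave maximal response, EC50 and Hill slope; means ± SEM.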
# [4] = Hill coefficient for [Ca2+] release was evaluated; type: functional
# Method in brief: as §2
# [5] = Hill coefficient for equilibrium binding was evaluated (Inositol 1,4,5-trisphosphate receptor)
# Method in brief: as §1
# [6] = Ratio of EC50 and Kd; type: functional
# [7] = system: IP3 receptor (Rattus norvegicus); assay: [Ca2+] release with 10 uM was measured by non-specific binding method.
# [8] = compound was tested and the Ratio of EC50 and Kd was found out.; type: functional
# [9] = system: IP3 receptor (Rattus norvegicus); assay: Maximal Ca+ release response was determined from permeabilized rat hepatocyte assay
SMILES,Max response [1],Kd [2],EC50 [3],Hill slope [4],Hill slope [5],Ratio [6],IP3-sensitive Ca2+ stores [7],Ratio [8],Max response [9]
O=P(O)(O)OC1[C@@H](OP(=O)(O)O)C(O)C(O)[C@@H](OP(=O)(O)O)[C@H]1O (stereo partly specified),32%,0.0017 µM,0.201 µM,2.9,0.88,120,–,–,–
O=P(O)(O)OC1[C@@H](OP(=O)(O)O)C(CO)O[C@@H](O[C@@H]2[C@H](OP(=O)(O)O)C(OCCCc3ccc(CCCOC4O[C@H](CO)[C@H](O[C@@H]5OC(CO)[C@H](OP(=O)(O)O)C(OP(=O)(O)O)[C@@H]5O)[C@@H]4OP(=O)(O)O)cc3)O[C@@H]2CO)[C@H]1O (stereo partly specified),31%,0.0036 µM,0.215 µM,2.2,0.95,60,92%,–,–
O=P(O)(O)OC1[C@@H](OP(=O)(O)O)C(CO)O[C@@H](O[C@@H]2[C@H](OP(=O)(O)O)C(OCCCc3ccccc3)O[C@@H]2CO)[C@H]1O (stereo partly specified),–,0.0031 µM,0.381 µM,3.9,1.16,–,87%,123,34%
O=P(O)(O)OC1[C@@H](OP(=O)(O)O)C(CO)O[C@@H](O[C@@H]2[C@H](OP(=O)(O)O)C(OCCCc3cc(CCCOC4O[C@H](CO)[C@H](O[C@@H]5OC(CO)[C@H](OP(=O)(O)O)C(OP(=O)(O)O)[C@@H]5O)[C@@H]4OP(=O)(O)O)c(CCCOC4O[C@H](CO)[C@H](O[C@@H]5OC(CO)[C@H](OP(=O)(O)O)C(OP(=O)(O)O)[C@@H]5O)[C@@H]4OP(=O)(O)O)cc3CCCOC3O[C@H](CO)[C@H](O[C@@H]4OC(CO)[C@H](OP(=O)(O)O)C(OP(=O)(O)O)[C@@H]4O)[C@@H]3OP(=O)(O)O)O[C@@H]2CO)[C@H]1O (stereo partly specified),42%,0.0043 µM,0.161 µM,2.1,1.04,37,101%,–,–
CCCOC1O[C@H](CO)[C@H](O[C@@H]2OC(CO)[C@H](OP(=O)(O)O)C(OP(=O)(O)O)[C@@H]2O)[C@@H]1OP(=O)(O)O (stereo partly specified),–,0.0047 µM,0.491 µM,2.1,0.97,–,87%,104,42%
CO[C@@H]1O[C@H](CO)[C@@H](O[C@H]2O[C@@H](CO)[C@@H](OP(=O)(O)O)[C@H](OP(=O)(O)O)[C@@H]2O)[C@H]1OP(=O)(O)O,–,0.0044 µM,0.484 µM,3.4,0.99,–,89%,110,33%
